# Assay outcomes from PubChem BioAssay.
# EP2 antag: blocks the human prostaglandin E2 receptor EP2; C6 glioma cells expressing human EP2, cAMP TR-FRET; cells stimulated with saturating PGE2; inhibition, % at 25 µM; 260,000 tested, 0.52% active; AID 1422;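 active means percent inhibition above 40 after rounding to a whole number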;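 further: rat C6 glioma host cells with rolipram phosphodiesterase inhibitor present; the protocol text gives 20 µM as final concentration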
# OX1R antag-1: blocks the human orexin 1 receptor. OX1R-expressing cells, FRET antagonist read-out. O43613. AID 485270. inhibition, % at 6.6 µM. 330,000 tested, 1.8% active; in the data active means inhibition mostly above about 38%, no sharp cut-off; inactive means mostly below about 40%;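 further: 0% = agonist challenge alone and 100% = reference antagonist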
# Target sequence (O43613 whole entry, looked up): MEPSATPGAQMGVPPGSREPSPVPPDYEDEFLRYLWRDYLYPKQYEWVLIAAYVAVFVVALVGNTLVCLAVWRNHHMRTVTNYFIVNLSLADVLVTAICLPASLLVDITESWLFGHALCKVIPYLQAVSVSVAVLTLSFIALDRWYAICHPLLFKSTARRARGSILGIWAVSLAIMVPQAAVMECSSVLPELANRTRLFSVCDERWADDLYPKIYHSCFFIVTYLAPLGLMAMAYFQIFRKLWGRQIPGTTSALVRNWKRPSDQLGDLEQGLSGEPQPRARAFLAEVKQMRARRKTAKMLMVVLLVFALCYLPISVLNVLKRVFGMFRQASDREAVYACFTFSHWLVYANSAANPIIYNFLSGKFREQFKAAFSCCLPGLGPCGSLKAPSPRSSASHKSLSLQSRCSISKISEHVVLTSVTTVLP
# CHO parental Ca: signal in parental CHO cells, OX1R antagonist counter-screen; parental CHO-K1, ATP-induced calcium, Fluo-8 fluorescence; inhibition, % at 5.6 µM; 330,000 tested, 0.63% active;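 active means inhibition above that plate's mean sample inhibition plus 3 SD, cut at about 26% in these data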;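 further: 0% = ATP-challenged DMSO wells and 100% = DMSO wells without ATP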
#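 material = parental CHO cells | also added = ATP as calcium-mobilizing challenge | dosing = single point at 5.6 µM | detection = intracellular calcium via Fluo-8 no-wash fluorescent dye | read-out = % inhibition | benchmarks = low control ATP plus DMSO, high control DMSO only | repeats = one well per compound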
# EP2 mod: modulates human prostaglandin E2 receptor EP2 signaling | P43116 | EP2-expressing cells, cAMP HTRF FRET, PGE2 co-stimulation | induction, % at 25 µM | 260,000 tested, 0.83% active | AID 940;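 active means compounds whose cAMP rise, as percent of the full-agonist control response, exceeds 60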;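 further: rat C6 glioma line stably carrying human EP2 under a CMV promoter; the protocol text gives 20 µM as final concentration; 100% = response of wells given 1 µM PGE2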
# GPR7 antag: blocks human GPR7 receptor signaling; P48145; GPR7-expressing cells, fluorescence antagonist assay; inhibition, % at 4.4 µM; 290,000 tested, 1.1% active; in the data active means inhibition above about 16%, passing the limit was not always enough;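 further: cells stimulated with the agonist NPW; 0% = agonist with vehicle and 100% = vehicle without agonist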
# OX1R antag-2: antagonists of human orexin 1 receptor | O43613 | CHO/OX1R cells, Fluo-8 calcium fluorescence, orexin A | inhibition, % at 5 µM | 330,000 tested, 0.43% active;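 active means inhibition above its plate's threshold, mean inhibition of all tested compounds on the plate plus 3 SD, cut at about 37% in these data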;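 further: 0% = orexin A challenge wells and 100% = SB-334867-A antagonist wells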
# GPR7 antag conf: confirmation of human GPR7 antagonists. shares compounds with GPR7 antag. GPR7-expressing cells, calcium fluorescence antagonist mode. inhibition, % at 4.4 µM. 2,400 tested, 52% active. AID 1952; in the data active means inhibition above about 24%;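 further: stimulated with the GPR7 agonist NPW; 0% = agonist plus vehicle and 100% = vehicle alone without agonist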
# MCHR1 antagonist: antagonizes human MCHR1, a GPR7 antagonist counter-screen; shares compounds with GPR7 antag; MCHR1-expressing cells, fluorescence antagonist assay; inhibition, % at 4.4 µM; 2,400 tested, 62% active; in the data active means inhibition above about 22%;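 further: 0% = vehicle with agonist and 100% = vehicle without agonist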
# The depositor's hits bear a star; . = no result shown. Most compounds without a hit are left out; they make up all but 3.7% or so of the library.
SMILES,EP2 antag,OX1R antag-1,CHO parental Ca,EP2 mod,GPR7 antag,OX1R antag-2,GPR7 antag conf,MCHR1 antagonist
NS(=O)(=O)c1ccc(N=Nc2ncccc2O)cc1,6,.,.,10,.,.,.,.
Cc1onc(-c2ccccc2Cl)c1C(=O)NCCCN1CCOCC1,9,-5,-20,19,-9,-27,.,.
Cc1cc(C)n(-c2nc(NCCN(C)C)c3c4c(sc3n2)CCCC4)n1,10,6,-13,-17,24*,4,27*,30*
O=C(CSc1ccccn1)N/N=C/c1cccc([N+](=O)[O-])c1,7,42,-9,-27,14,-21,.,.
Cc1cccc(OCC(=O)Nc2ccc3oc(=O)ccc3c2)c1,10,22,10,-66,36*,8,33*,36*
COC(=O)c1ccc(-n2nnnc2SCc2ccccc2OC)cc1,20,24,-8,-38,38*,-20,37*,61*
Clc1cccc(CON/C=N/c2ncnc3sccc23)c1,3,82*,-9,-55,37*,2,14,40*
CC(C)(C)OC(=O)N[C@@H](Cc1ccccc1)c1nnc(S(=O)(=O)Cc2cccc(F)c2)o1,14,31,31,-33,21,35,.,.
COc1ccccc1C(=O)Nc1ccc(OCC(=O)N2CC(C)OC(C)C2)cc1 (stereo unspecified),.,13,-10,.,.,-30,.,.
Cc1c(Cl)cccc1NC(=O)c1ccc2c(c1)CCN2S(C)(=O)=O,13,.,.,-86,.,.,.,.
COc1ccc2oc3ccccc3c(=O)c2c1,5,37,-4,-20,-23,-19,.,.
CC1(c2ccc(OC(F)F)cc2)NC(=O)N(CC(=O)Nc2cccc(F)c2)C1=O (stereo unspecified),.,11,53*,.,94*,67*,93*,92*
CC(=O)c1cccc(NC(=O)c2ccc(C)c(S(=O)(=O)N3CCOCC3)c2)c1,.,27,-15,.,-3,-12,.,.
O=C(c1cc2sccc2n1Cc1ccc(F)cc1)N1CCN(c2nc3ccccc3s2)CC1,11,38,37*,21,32*,26,28*,38*
CCC(CC)c1nc(C#N)c(NCc2ccccc2)o1,2,12,-21,3,31*,-22,11,28*
Cc1ccc2c(c1)N(C(=O)CCC(=O)N1CCN(c3ccccn3)CC1)CC(C)O2 (stereo unspecified),.,6,-11,.,31*,-15,6,5
Cn1cccc1/C=C1\SC(=S)N(Nc2ccccc2)C1=O,3,11,-18,4,22*,-22,17,23*
O=C(N/N=C/c1ccc([N+](=O)[O-])o1)c1cc2ccccc2o1,8,31,-5,-40,-6,-6,.,.
COc1ccc(CN(C)C(=O)c2ccc(NS(=O)(=O)c3ccc(F)cc3)cc2)c(OC)c1,.,6,1,.,22*,-6,10,2
O=c1c2ccc([N+](=O)[O-])cc2ncn1CCOc1cccc(Br)c1,6,17,3,-12,-3,-22,.,.
CCOc1ccc(NC(=O)CN2C(=O)NC(C)(c3ccc(OC(F)F)cc3)C2=O)cc1 (stereo unspecified),.,-9,21,.,75*,32,81*,74*
COC(=O)c1c(O)ccc(Oc2ccccc2)c1C(=O)OC,9,22,2,16,.,2,.,.
O=C1c2ccccc2C(=O)N1/N=C/c1ccc(O)c(O)c1O,5,.,.,5,-8,.,.,.
O=C1C(Nc2ccc(O)cc2)=C/C(=N/S(=O)(=O)c2cccs2)c2ccccc21,19,.,.,-83,-23,.,.,.
COc1cccc(CN(C)C(=O)c2cc(COc3ccc4ncccc4c3)on2)c1,8,40,66*,-45,33*,41,40*,57*
SMILES,EP2 antag,OX1R antag-1,CHO parental Ca,EP2 mod,GPR7 antag,OX1R antag-2,GPR7 antag conf,MCHR1 antagonist
CCCCNCC(O)(c1ccc(Cl)cc1)c1ccc(Cl)cc1,2,46,-22,-7,27*,-14,55*,64*
CCCCNC(=O)CN1C(=O)C(CC)Oc2ccc(Cl)cc21 (stereo unspecified),6,29,-16,-26,28*,-32,16,25*
Cc1c(N(C(=O)c2ccccn2)C2(C(=O)NC3CCCCC3)CCCCC2)c(=O)n(-c2ccccc2)n1C,4,-10,-17,19,-12,-12,.,.
O=C(O)CC1NC(=O)c2ccc(Br)cc21 (stereo unspecified),9,.,.,6,.,.,.,.
COC(=O)[C@@]1(Cc2ccc(F)cc2)[C@H]2c3cc(C(=O)N(C)C)n(Cc4ccccc4)c3C[C@H]2CN1C(=O)c1ccccc1,8,38,-18,27,.,-29,.,18
C=CCOC(=O)CCCCCCCC,.,5,0,.,.,8,.,.
O=C(CN1C(=O)c2ccccc2C1=O)Nc1ccccc1F,15,10,-12,20,21*,-25,-10,38*
Cc1cc(O)c(-c2cc(C(=O)NCCc3ccc(S(N)(=O)=O)cc3)[nH]n2)cc1C,12,7,-6,-97,-15,-17,.,.
Cc1ccc(NC(=O)CCC(=O)c2ccc(F)cc2)cc1Cl,2,22,17,-2,-14,-3,.,.
CC(C)Oc1ccc(C(CCN)C2CCCCC2)cc1 (stereo unspecified),.,-5,6,.,55*,-17,49*,67*
CC1=CC2=NC(=O)/C(=C/c3coc4ccc(Cl)cc4c3=O)C(=N)N2O1,15,7,39*,-30,21*,23,28*,61*
Cc1nnc(N/N=C/c2c[nH]c3ccccc23)[nH]c1=O,6,13,14,-79,29*,-16,-10,2
CN(C)S(=O)(=O)c1ccc(N2CCCC2)c(C(=O)NC(c2ccccc2)c2ccccc2)c1,1,28,-14,21,25*,-19,32*,22*
Cc1ccc(NC2=C(Cl)C(=O)c3ccccc3C2=O)cc1,5,29,31,-1,0,28,.,.
Cc1cccc(N2CCN(S(=O)(=O)c3ccc4c(c3)CC(C)N4C(=O)C3CC3)CC2)c1C (stereo unspecified),.,10,-9,.,28*,-12,29*,44*
CCc1ccc(NC(=O)/C(C#N)=C/c2cc3ccc(C)cc3nc2N2CCOCC2)cc1,8,10,-11,24,-7,-19,.,.
